Test [1] deals with Muscarinic acetylcholine receptor M2 (Homo sapiens) (UniProt P08172). Briefly: Inhibition of binding of 0.1 nM [3H]quinuclidinyl benzilate to Muscarinic acetylcholine receptor M2 in membranes of transfected CHO cells in the presence of 10 uM GTP.
Test [2] concerns the target Muscarinic acetylcholine receptor M4 (Homo sapiens) (UniProt P08173). Briefly: Inhibitory activity against [3H]-cyclic AMP accumulation in CHO transfected cells mediated by Muscarinic acetylcholine receptor M4.
For test [3], the target named is Muscarinic acetylcholine receptor M2 (Homo sapiens) (UniProt P08172). Briefly: Inhibition of binding of 0.1 nM [3H]quinuclidinyl benzilate to Muscarinic acetylcholine receptor M2 in membranes of transfected CHO cells in the absence of GTP.
Test [4] has as its target T1, Muscarinic acetylcholine receptor M1 (Rattus norvegicus, UniProt P08482).
T1 sequence (P08482 whole entry): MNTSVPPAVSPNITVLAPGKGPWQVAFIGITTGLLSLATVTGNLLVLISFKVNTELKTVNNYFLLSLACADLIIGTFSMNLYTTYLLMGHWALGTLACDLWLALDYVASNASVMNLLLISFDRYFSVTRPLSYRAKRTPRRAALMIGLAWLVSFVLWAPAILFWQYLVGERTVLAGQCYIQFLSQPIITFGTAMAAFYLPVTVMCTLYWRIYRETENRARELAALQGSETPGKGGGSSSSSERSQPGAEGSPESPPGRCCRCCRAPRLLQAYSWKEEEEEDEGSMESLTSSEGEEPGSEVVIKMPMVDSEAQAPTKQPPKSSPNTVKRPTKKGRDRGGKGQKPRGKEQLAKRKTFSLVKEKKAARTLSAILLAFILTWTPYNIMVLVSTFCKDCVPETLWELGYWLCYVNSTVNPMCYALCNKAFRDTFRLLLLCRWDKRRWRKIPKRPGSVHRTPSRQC

The target of test [5] is T1, Muscarinic acetylcholine receptor M1. Briefly: Inhibition of binding of [3H]oxotremorine M to Muscarinic acetylcholine receptor M1 in rat cerebral cortical membranes. It counts as cell membranes, Membrane. The essentials: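 Agonist radioligand assay: rat cortical membranes with 2 nM [3H]oxotremorine M in 25 mM sodium phosphate pH 7.4 with 5 mM MgCl2, 2 h at 25 °C, in triplicate. Nonspecific binding used 5 µM atropine. Filtration followed by scintillation counting.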

Test [6] addresses T2, Muscarinic acetylcholine receptor M1 (Homo sapiens, UniProt P11229).
T2 sequence (P11229 whole entry): T1 sequence (P08482 whole entry) with V5A, S254T, S309P, K320R, G337A, V413I
Briefly: Inhibition of binding of [3H]quinuclidinyl benzilate to muscarinic receptors in membranes of CHO cells transfected with Muscarinic acetylcholine receptor M1. It counts as cell membranes. The method, boiled down: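 Membranes from CHO cells expressing human M1 receptor, harvested at 80-100% confluence. Competition against 0.2 nM [3H]quinuclidinyl benzilate in 25 mM sodium phosphate pH 7.4 with 5 mM MgCl2; 30 min at 37 °C, triplicate. Nonspecific binding with 10 μM atropine. Filtration and scintillation counting.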

Test [7] deals with Muscarinic acetylcholine receptor M4 (Homo sapiens) (UniProt P08173). Briefly: Inhibition of binding of [3H]quinuclidinyl benzilate to Muscarinic acetylcholine receptor M4 in membranes of transfected CHO cells.
Test [8] has as its target T1, Muscarinic acetylcholine receptor M1. Briefly: The compound was evaluated for inhibition of binding of [3H]quinuclidinyl benzilate to Muscarinic acetylcholine receptor M1 in Rat Cerebral Cortical Membranes. The method, boiled down:
(§1)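 Rat cerebral cortex membranes were homogenised in 50 mM Tris-HCl pH 7.4 and diluted in HEPES binding buffer. They were incubated with 0.2 nM [3H]quinuclidinyl benzilate in 20 mM HEPES pH 7.4 with 10 mM MgCl2 and 100 mM NaCl for 30 min at 37 °C, in triplicate. Nonspecific binding used 1 µM atropine. Filtration was followed by scintillation counting.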

In test [9] the target is Muscarinic acetylcholine receptor M2 (Homo sapiens) (UniProt P08172). Briefly: Inhibition of binding of [3H]quinuclidinyl benzilate to Muscarinic acetylcholine receptor M2 in membranes of transfected CHO cells.
The target of test [10] is T1, Muscarinic acetylcholine receptor M1. Briefly: Inhibition of binding of [3H]quinuclidinyl benzilate to Muscarinic acetylcholine receptor M1 in rat cerebral cortical membranes. It is filed as cell membranes, Membrane. The essentials:
as §1

Test [11] deals with Muscarinic acetylcholine receptor M1 (Homo sapiens) (UniProt P11229). Briefly: Inhibitory activity against stimulation of [3H]inositol monophosphate accumulation in [3H]inositol-labelled CHO transfected cells mediated by Muscarinic acetylcholine receptor M1.
Sequence of Muscarinic acetylcholine receptor M1 (Homo sapiens) (P11229 whole entry, looked up): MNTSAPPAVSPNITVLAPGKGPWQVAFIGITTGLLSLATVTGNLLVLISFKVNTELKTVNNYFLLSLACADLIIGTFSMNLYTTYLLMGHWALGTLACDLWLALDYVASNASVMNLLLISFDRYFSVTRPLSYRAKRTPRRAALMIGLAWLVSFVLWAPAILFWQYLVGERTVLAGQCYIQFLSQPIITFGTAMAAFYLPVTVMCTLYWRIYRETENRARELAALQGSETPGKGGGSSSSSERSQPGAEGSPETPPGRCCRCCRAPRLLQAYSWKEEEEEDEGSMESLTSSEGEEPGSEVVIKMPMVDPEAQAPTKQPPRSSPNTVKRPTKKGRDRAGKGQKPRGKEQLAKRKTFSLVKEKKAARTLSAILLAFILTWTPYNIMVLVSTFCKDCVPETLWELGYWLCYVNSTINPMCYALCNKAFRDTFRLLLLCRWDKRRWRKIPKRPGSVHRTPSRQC
For test [12], the target named is T3, Muscarinic acetylcholine receptor M3 (Homo sapiens, UniProt P20309). Briefly: Inhibition of binding of [3H]quinuclidinyl benzilate to muscarinic receptors in membranes of CHO cells transfected with Muscarinic acetylcholine receptor M3. It is filed as cell membranes.
Target sequence in this assay (P20309 whole entry): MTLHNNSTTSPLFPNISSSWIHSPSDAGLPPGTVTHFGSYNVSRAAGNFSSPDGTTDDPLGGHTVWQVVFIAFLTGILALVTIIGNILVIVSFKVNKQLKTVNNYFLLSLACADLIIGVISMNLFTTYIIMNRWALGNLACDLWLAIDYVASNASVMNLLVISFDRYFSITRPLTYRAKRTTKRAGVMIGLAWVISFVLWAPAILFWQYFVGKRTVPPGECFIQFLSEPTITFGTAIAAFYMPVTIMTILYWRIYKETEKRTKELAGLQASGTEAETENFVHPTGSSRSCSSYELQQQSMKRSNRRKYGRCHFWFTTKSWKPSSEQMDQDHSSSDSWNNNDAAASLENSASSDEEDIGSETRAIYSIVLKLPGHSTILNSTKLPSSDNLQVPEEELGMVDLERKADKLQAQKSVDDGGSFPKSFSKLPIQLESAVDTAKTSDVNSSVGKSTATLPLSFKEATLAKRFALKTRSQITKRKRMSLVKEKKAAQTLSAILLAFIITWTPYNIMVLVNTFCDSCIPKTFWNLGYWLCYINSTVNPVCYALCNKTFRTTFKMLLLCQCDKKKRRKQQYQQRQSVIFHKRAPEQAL
For test [13], the target named is T3, Muscarinic acetylcholine receptor M3. Briefly: Inhibitory activity against stimulation of [3H]inositol monophosphate accumulation in [3H]inositol-labelled CHO transfected cells mediated by Muscarinic acetylcholine receptor M3.
Target sequence in this assay (P20309 whole entry, looked up): as the sequence (P20309 whole entry) above

Positions count from the first letter of the chain named.

Sequence of Muscarinic acetylcholine receptor M2 (Homo sapiens) (P08172 whole entry, looked up): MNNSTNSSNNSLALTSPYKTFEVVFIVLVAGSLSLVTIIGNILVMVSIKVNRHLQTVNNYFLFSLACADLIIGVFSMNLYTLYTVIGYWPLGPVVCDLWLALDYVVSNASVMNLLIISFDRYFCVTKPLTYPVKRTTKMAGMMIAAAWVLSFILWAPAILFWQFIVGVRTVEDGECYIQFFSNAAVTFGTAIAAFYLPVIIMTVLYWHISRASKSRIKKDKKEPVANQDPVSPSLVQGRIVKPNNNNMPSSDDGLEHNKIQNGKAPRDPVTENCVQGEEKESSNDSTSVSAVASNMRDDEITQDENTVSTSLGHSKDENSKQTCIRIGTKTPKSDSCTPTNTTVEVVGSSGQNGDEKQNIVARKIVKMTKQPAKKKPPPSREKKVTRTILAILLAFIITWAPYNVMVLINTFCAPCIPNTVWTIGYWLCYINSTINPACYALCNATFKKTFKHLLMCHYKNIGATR

Regarding `CC(=O)OC1CC2CCCC1N2` (stereo not drawn), the IC50 – broadly, the concentration that gives 50% inhibition – in test [1] was 0.12 µM; in [2] it was 0.011 µM (agonist); in test [3] it was 0.017 µM. Also, the Ki (commonly a measure of affinity in units of concentration, obtained from inhibition or displacement) in test [4] was determined as 22 µM; in [5], 0.0056 µM; in test [6], 21 µM; in [7], 0.033 µM; in test [8] it was 22 µM; in test [9], 0.0026 µM. Also, the Ki in [10] is 21 µM; in test [12] it was 0.68 µM. In addition, the concentration giving a half-maximal response (EC50) (usually the concentration needed to bring the measured effect to its halfway point) in test [11] was determined as 0.023 µM; in test [13], 0.0036 µM.

The record behind these values is ChEMBL document CHEMBL1131242, “6beta-Acetoxynortropane: a potent muscarinic agonist with apparent selectivity toward M2-receptors” (J Med Chem, 1998).
